Bioassay records as filed in PubChem BioAssay.
An excerpt weighted towards active compounds, which were near 0.68% of everything screened.
TNAP act hi DEA = activators of human TNAP at high phosphate acceptor concentration; purified TNAP, CDP-star luminescence, 1 M DEA, 30 min; hits give high values; 0 = EDTA background, 1 = DMSO-only activity; P05186; AID 1136; activation factor at 20 µM; 200,000 tested, under 10 active;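 active = activation factor at least 2 at 20 µM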
Target sequence (P05186 whole entry, looked up): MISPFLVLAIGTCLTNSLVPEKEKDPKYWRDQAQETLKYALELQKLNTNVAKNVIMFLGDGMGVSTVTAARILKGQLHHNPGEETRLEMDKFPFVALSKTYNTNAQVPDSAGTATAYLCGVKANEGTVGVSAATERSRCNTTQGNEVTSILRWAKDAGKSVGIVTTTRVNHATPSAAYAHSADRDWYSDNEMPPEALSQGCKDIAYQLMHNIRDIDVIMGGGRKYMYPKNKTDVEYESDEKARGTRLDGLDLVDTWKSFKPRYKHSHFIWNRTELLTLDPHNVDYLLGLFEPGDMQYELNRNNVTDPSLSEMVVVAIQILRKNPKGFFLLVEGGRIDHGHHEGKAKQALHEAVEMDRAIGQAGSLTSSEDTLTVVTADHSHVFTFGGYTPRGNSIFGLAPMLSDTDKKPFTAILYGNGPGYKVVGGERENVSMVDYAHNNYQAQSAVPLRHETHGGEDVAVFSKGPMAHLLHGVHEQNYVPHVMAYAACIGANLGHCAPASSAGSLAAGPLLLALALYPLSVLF
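Control set: EDTA negative control, DMSO positive control / Assay system: human TNAP / Quantity: TNAP 1/800 final / Evaluation: TNAP activation factor scaled between EDTA and DMSO control wells / Measured by: luminescent substrate turnover signal / Compound dosing: one dose, 20 µM / Times: 30 min enzyme reaction at room temperature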
Pf gamet viab = kills late stage P. falciparum gametocytes | P. falciparum stage V gametocytes, ATP luminescence, 24 h | inhibition, % at 10.9 µM | hit rate 0.065% among 150,000;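 active = inhibition above the mean plus 3 SD of compounds within the control limits, set per campaign, cut at about 38% in these data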;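 note: 0% = DMSO wells and 100% = medium only without gametocytes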
Furin inhibitor = human furin inhibition; P09958; purified furin, fluorogenic substrate cleavage; inhibition, % at 20 µM or 30 µM; hit rate 0.061% among 220,000; AID 463115; in the data active = inhibition above about 25%
TNAP inh hi DEA = TNAP (human) inhibition, high acceptor; hit rate 0.03% among 200,000; purified TNAP, CDP-star luminescence, 1 M DEA; inhibition, % at 20 µM; P05186;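 active = over 50% inhibition of tissue-nonspecific alkaline phosphatase at 20 µM in the single-dose screen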;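 note: plate controls were DMSO wells for no effect and EDTA-quenched wells as full inhibition for full effect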
TNAP inh noacc = inhibitors of human TNAP without phosphate acceptor; purified TNAP, CDP-star luminescence, 30 min; inhibition, % at 20 µM; hit rate 0.26% among 200,000; AID 1012;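 active = tissue-nonspecific alkaline phosphatase inhibition above about 50% at 20 µM in the single-dose screen, limit read from the data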;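 note: 0% = DMSO negative control and 100% = EDTA positive control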
Efa HMGR inh = E. faecalis class II HMG-CoA reductase inhibition | inhibition, % at 10 µM | purified E. faecalis HMGR, NADPH absorbance 340 nm kinetic | hit rate 0.41% among 190,000;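 active = inhibition above a set limit, the median over all tested compounds plus 3 SD, cut at about 9.5% in these data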;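 note: enzyme runs in reverse so mevalonate oxidation gives rising NADPH absorbance; 0% = complete reaction with DMSO and 100% = background rate lacking mevalonate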
* hit, by the source's call; / = not tested or not shown.

SMILES	TNAP act hi DEA	Pf gamet viab	Furin inhibitor	TNAP inh hi DEA	TNAP inh noacc	Efa HMGR inh
O=C1NC(=S)S/C1=C\c1ccc(SCc2ccccc2)o1	0.8	/	-20	16	-4	6
O=C(CN1C(=O)/C(=C\c2ccc(F)cc2)Oc2ccccc21)N1CCN(c2ccccn2)CC1	1	8	-38	-2	-27	-2
C/C(CCc1ccc2c(c1)OCO2)=N\N=C1\NC(=O)CC(C(=O)Nc2ccccc2F)S1 (centres undefined)	1	/	-18	-3	-4	-6
COc1cc(C)nc(Oc2ccc(OCc3ccccc3)nn2)n1	1	/	-5	0	-9	0
CC(=O)c1cccc(N(C(=O)Cn2nnc3ccccc32)C(C(=O)NC2CCCCC2)c2cn(C)nc2C)c1 (centres undefined)	1	1	-17	0	-5	-3
Cc1cc(C)nc(/N=c2/ssnc2Cl)c1	1	9	-30	-2	-5	12*
Cc1nn(-c2ccccc2)c(C)c1/C=N/NC(=O)c1cc(-c2cccs2)[nH]n1	0.9	-10	-21	12	84*	5
COc1ccc(-c2cc(N3C(=O)Nc4ccccc4N3O)n[nH]2)cc1	1	1	-12	2	75*	0
COC(=O)c1ccc(OCC(=O)Nc2ccsc2C(=O)OC)cc1	1	9	-30	-1	-5	12*
O=C(CSc1cn(CCNC(=O)c2cccs2)c2ccccc12)NCc1ccccc1	1	/	-17	-2	4	-7
COCCn1c(SCC#N)nnc1-c1ccc(OC)cc1	1	/	-32	3	-7	13*
COC(=O)C1C(=O)/C(=C/N(C)C)C(=O)CC1(C)C (centres undefined)	1	-10	38*	-4	-12	2
O=C(NN1S(=O)(=O)c2ccccc2S1(=O)=O)c1ccc(Br)cc1	0.9	11	-19	6	5	16*
COc1ccc(OC)c(Nc2nc(-c3sc(NC(=O)c4ccccc4)nc3C)cs2)c1	1	/	-19	-3	-8	11*
O=C(Nc1nnc(-c2ccco2)o1)c1ccc([N+](=O)[O-])s1	1	1	-19	2	-3	-1
CCCCn1c(SCC(=O)c2ccc(O)c(O)c2)nc2ccsc2c1=O	0.8	/	-11	19	96*	-8
O=[N+]([O-])c1ccc2[nH]nc(-c3ccccc3)c2c1	1	-10	-11	4	-5	9.8*
NS(=O)(=O)c1cccnc1Nc1ccc(Cl)c(Cl)c1	0.6	/	-5	42	27	0
c1ccc(-n2ncc3c2ncn2nnnc32)cc1	1	/	-13	-5	2	0
Cc1nc2c(C)cccn2c1/C(O)=C1\C(=O)C(=O)N(CCN(C)C)C1c1ccco1 (centres undefined)	/	-18	-25	/	/	/
OCC[C@H]1C[C@@H](O)[C@H](O)[C@@]2(CCCO2)O1	/	15	/	/	/	/
Cc1cc(C)nc(NS(=O)(=O)c2ccc(NC(=O)C3COc4ccccc4O3)cc2)n1 (centres undefined)	1.1	-11	-2	-5	-10	1
COc1cc(/C=C2\C(=O)N(c3ccc(NC(C)=O)cc3)N=C2c2ccccc2)ccc1O	0.6	-5	-10	42	55*	4
COc1ccc(C(=O)C2CCCN(C(=O)c3n[nH]c4c3CCCC4)C2)cc1OC (centres undefined)	1	8	-32	-3	60*	1
Cc1ccc(-n2[nH]c3c4c(ccc3c2=O)C(=O)c2ccccc2C4=O)cc1	0.9	61*	-10	10	-1	-5
SMILES	TNAP act hi DEA	Pf gamet viab	Furin inhibitor	TNAP inh hi DEA	TNAP inh noacc	Efa HMGR inh
O=C(Nc1ccc(N2CCOCC2)c(Cl)c1)c1cccnc1	1	/	-23	1	0	1
CN(C)CCCNC(=O)c1cc(C(=O)c2ccc(F)cc2)c[nH]1	1	-7	-22	-3	0	0
O=S(=O)(Nc1ccc(N=Nc2ccc(O)c3ccccc23)cc1)c1ccccc1	0.5	23	-3	49	53*	-3
Cc1ccc(C(=O)Nc2c(C)n(C)n(-c3ccccc3)c2=O)cc1S(=O)(=O)N1CCOCC1	1	/	-20	-1	3	/
COc1cc(S(=O)(=O)N2CCC(c3nc4ccccc4s3)CC2)ccc1S(=O)(=O)NC1CCCC1	1	-11	-8	-2	-8	14*
CSc1cccc(NC(=O)c2c(Cl)cnn2C)c1	1	-8	-4	4	-6	-1
Cc1cc(N)n(-c2nc3ccccc3s2)n1	1	-2	-33	-2	-8	9.6*
CC(C)CNC(=O)CSc1ccc(Cl)cc1	1	1	-19	-1	-7	37*
CCOC(=O)c1cc(-c2ccc(OC)cc2)n[nH]1	/	16	-20	/	/	/
CSc1cccc(CN2CCN(Cc3ccccc3)C(CCO)C2)c1 (centres undefined)	1	8	-18	-3	-3	-9
COc1cc(C)nc(Oc2ccc(OCCOc3ccccc3)nn2)n1	1	9	-25	3	-1	19*
COc1cc(C(=O)Nc2cccc(-c3nnc(-c4ccco4)o3)c2)ccc1OC(C)=O	1	13	-25	-4	-9	1
CCOC(=O)C(CC)n1cnc2c(nnn2-c2ccc(OC)cc2)c1=O (centres undefined)	1.1	/	-14	-6	-14	27*
O=C(COC(=O)CN1C(=O)c2ccccc2C1=O)Nc1ccc(S(=O)(=O)N2CCCC2)cc1	1.1	/	-20	-6	-16	12*
O=C(N/N=C/c1c[nH]c2ccccc12)c1cc(-c2ccccc2)n[nH]1	0.8	1	11	16	87*	-5
Cc1ccc(C(O)CSc2nnc(-c3ccc4ccccc4c3)n2C)cc1 (centres undefined)	/	-6	-9	/	/	/
O=C1CC(c2ccc(O)c(O)c2)Oc2c1ccc(O)c2O (centres undefined)	/	/	-29	/	/	/
COc1ccc(-n2nnnc2SCC(=O)c2cccc(OC)c2)cc1	1.1	4	-8	-6	-9	-7
Cc1ccsc1/C=N/NC(=O)CC(=O)NCC(C)C	1	/	-16	2	-5	-2
C#CCOCCOCCOCCNc1nc(N2CCN(C(=O)[C@H](C)n3cc(CCCN=C(N)N)nn3)CC2)nc(N2CCN(C(=O)[C@H](CCCCN)n3cc(CCCC)nn3)CC2)n1	1.1	/	-25	-6	-16	10*
COc1cc(/C=N/NC(=O)c2[nH]nc3c2CCc2ccccc2-3)ccc1O	1.1	-2	-18	-5	66*	-5
Cc1cc(N2CCN(c3nc(-c4ccc([N+](=O)[O-])cc4)cs3)CC2)c2ccccc2n1	1	-5	-29	4	-9	14*
Cc1ccc(-c2noc(CSc3nnc(Cc4ccccc4)n3-c3ccc(Cl)cc3)n2)cc1	1.1	/	4	-7	-16	18*
CCOc1cc(/C=C2\C(=O)N(c3nc(-c4ccc(Br)cc4)cs3)N=C2c2ccccc2)ccc1O	0.8	/	-18	22	30	4
C/C(=N\NC(=O)c1cccc(N/N=C(\C)c2ccco2)c1)c1ccco1	1	-5	-13	-3	-17	-3
CCn1ccnc1CN(C)Cc1cn[nH]c1-c1ccc(F)cc1F	1	16	-24	-3	85*	-3
